# Screening data: PubChem, several laboratories
# UPR CHOP act – apoptotic UPR (CHOP) activation; CHO-CHOP luciferase reporter, luminescence; percent of tunicamycin response over DMSO baseline; activation, % at 10 µM; actives 0.34% (n = 330,000);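 active = at 10 µM dose, activation of 40% or more, normalized to positive control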;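 note: 100% = tunicamycin at 10 µg/mL and 0% = DMSO alone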
#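 Dosing – one dose, 10 µM in 0.5% DMSO · System – CHO-CHOP cells, stable luciferase reporter of PERK-eIF2a-CHOP signalling · Input – 500 cells/well · Control set – tunicamycin 10 µg/mL final as positive, DMSO-only wells as negative · Timing – 6 h compound treatment, 37 °C · Measure – % activation vs tunicamycin · Technique – luminescence read with Steady-Glo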
# ANO1 block – blocks the mouse calcium-activated chloride channel TMEM16A | Q8BHY3 | HEK293 TMEM16A/YFP iodide influx fluorescence, ionomycin | normalized B-score (activity score, 25-100; higher = stronger inhibition) at 10 µM | actives 1.2% (n = 310,000) | AID 588511;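 active = ratio plate-corrected score three or more library SD toward inhibition, starting fluorescence score within five deviations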;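 note: score derived from kinetic fluorescence span divided by baseline fluorescence per well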
# UPR XBP1 act – activators of adaptive arm of unfolded protein response (XBP1). CHO-XBP1 luciferase reporter, IRE1-XBP1 UPR activation, luminescence; percent of tunicamycin response, DMSO as zero. actives 0.33% (n = 330,000). activation, % at 20 µM. AID 463104;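 active = versus positive control, 20 µM dose yields 30% or more activation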;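 note: 100% = tunicamycin at 10 µg/mL and 0% = DMSO only wells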
#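 Assay system: CHO-XBP1 luciferase reporter cells; Schedule: 6 h treatment, 37 °C; Detection: glow luminescence from Steady-Glo reagent; Benchmarks: high control tunicamycin 10 µg/mL final, low control DMSO vehicle only.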
# Lipid droplet – hepatic lipid droplet formation modulation. AML12 mouse hepatocytes, oleate lipid droplets, BODIPY imaging. inhibition, % at 6.5 µM. actives 0.4% (n = 240,000). AID 1656;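 active = lipid droplet intensity inhibited by at least 50%, with more than 500 cells counted; inconclusive = wells with under 300 cells, treated as cytotoxic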
#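 Assay system: AML12 hepatocytes (mouse) / Also added: 100 µM oleic acid challenge / Times: overnight treatment with compound plus oleate / Detection: high-content imaging of BODIPY-stained droplets and DAPI nuclei / Evaluation: % inhibition of lipid droplet signal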
# CHOP inhibitor – inhibitors of CHOP induction in ER stress response. CHO-K1 CHOP-promoter luciferase, tunicamycin-induced, 15-18 h. inhibition, % at 10 µM. actives 3.8% (n = 220,000);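 active = compounds that reduced the stress-induced luciferase reporter signal by more than about 70% of percent inhibition, limit read from the data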;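 note: 0% = tunicamycin plus vehicle and 100% = wells without tunicamycin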
# TMEM16A act – mouse TMEM16A channel activation, primary screen; B-score at 10 µM; Q8BHY3; actives 0.3% (n = 340,000); AID 623877; HEK293 TMEM16A/YFP-H148Q/I152L, iodide quench fluorescence; hits give low values;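 active = fluorescence-ratio B-score plate-corrected deviation score at least 3 library SD below zero, with starting fluorescence score within 5 deviations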;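 note: channel opened by trigger with iodide after compound preincubation; score built on the fluorescence ratio of max minus min over baseline; more negative score means more quench and so TMEM16A activation or potentiation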
# Starred values were filed as active, the others as inactive; i = inactive; ? = inconclusive; nt = no result given. In the library only some 4.2% were active in any assay of this set; here they are far more common.
SMILES,UPR CHOP act,ANO1 block,UPR XBP1 act,Lipid droplet,CHOP inhibitor,TMEM16A act
Cc1ccccc1N(CC(=O)N/N=C/c1ccccc1Cl)C(=O)c1ccccc1,-0.1,i,7.6,-3.9,73.1*,i
COc1cc(CNCCO)cc(Cl)c1OCc1ccccc1Cl,-1.0,i,8.0,1.5,-2.2,i
Cc1ccc2cc(CCNC(=O)c3ccc(S(=O)(=O)N4CCOCC4)cc3)c(=O)[nH]c2c1,-1.1,i,-2.3,-3.5,nt,i
O=C(COc1ccc(/C=N/NC(=O)c2ccccc2)cc1)Nc1ccc([N+](=O)[O-])cc1,0.3,i,-2.0,nt,-29.8,i
CC(C)(C)c1csc(NC(=O)c2cccs2)n1,5.4,i,4.5,18.7,71.2*,i
COc1ccc(-n2cccc2/C=C2\C(=N)N3N=C(C(C)C)SC3=NC2=O)cc1,1.5,i,0.0,9.8,28.5,i
Cc1ccc(-c2nc(CCNC(=O)c3ccco3)cs2)cc1,1.7,25*,0.7,nt,nt,i
Fc1ccc(CNc2nc(-c3ccccc3)nc3ccccc23)cc1,-1.6,nt,-4.1,-0.2,72.6*,i
Cc1cc(C)n(C(=O)/C(C#N)=N\Nc2ccccc2[N+](=O)[O-])n1,-1.9,i,-0.4,0.9,7.2,i
COc1ccccc1CNC(=O)c1cccnc1,0.7,i,0.1,1.9,nt,i
O=[N+]([O-])c1cccnc1N1CCC(c2cc(-c3ccc(Cl)cc3)n[nH]2)CC1,2.4,i,0.4,12.5,99.8*,i
COc1ccc(/C=C/C=C2\NC(=S)NC2=O)cc1,1.5,i,-1.2,6.3,23.8,i
Cc1cccc(/C=C\c2nc3ccccc3c(=O)[nH]2)c1,1.1,i,-1.8,-23.5,100.9*,i
CCc1cc(C(=O)N2CCN(S(=O)(=O)c3ccccc3F)CC2)sc1C,-1.3,nt,-2.7,nt,nt,i
O=C(Cc1ccc(Cl)cc1)Nc1ncc([N+](=O)[O-])s1,nt,nt,nt,-2.0,21.4,-41.7*
COc1ccc(-c2csc(NC(C)c3nc4cc(C(F)(F)F)ccc4n3CCOCCO)n2)cc1 (centres undefined),2.0,25*,0.3,nt,nt,i
COc1ccc(OC)c(C2=Nn3c(nnc3-c3cccc(OC(C)C)c3)SC2)c1,-2.2,i,3.9,nt,42.8,-5*
CC(NC(=O)/C=C/c1ccco1)c1nc2ccccc2n1Cc1cccc(Cl)c1 (centres undefined),3.8,i,1.1,-21.8,18.8,i
COc1ccc(CCN2C(=O)c3cccc4cccc(c34)C2=O)cc1OC,0.1,i,3.0,nt,46.4,i
Cc1cccc(N(C)S(=O)(=O)c2csc(C(N)=O)c2)c1,-0.6,i,-4.2,6.8,nt,nt
O=C(Nc1ccc(N2CCN(C(=O)c3cccs3)CC2)cc1)c1ccc(F)cc1,2.4,i,-2.0,-16.7,nt,i
Cc1ccc2[nH]c(=O)cc(C(=O)OCC(=O)c3ccc(F)cc3)c2c1,-0.4,i,0.8,9.9,77.0*,i
CN(C(=O)COC(=O)c1cc(=O)[nH]c2ccccc12)c1ccccc1,1.5,nt,0.6,nt,nt,i
Oc1c(Br)cc(Br)cc1/C=N/c1nc2c(s1)CCCC2,-2.9,i,0.1,nt,85.6*,i
O=C(O)Cc1cn(Cc2ccc(F)cc2)c2ccccc12,47.3*,i,-2.0,-11.6,-4.8,i
SMILES,UPR CHOP act,ANO1 block,UPR XBP1 act,Lipid droplet,CHOP inhibitor,TMEM16A act
CCCn1c(SCC(=O)N2N=C3/C(=C/c4ccc(OC)cc4)CCCC3C2c2ccc(OC)cc2)n[nH]c1=O (centres undefined),0.1,i,1.3,7.6,70.7*,i
CC1Cc2ccccc2N1C(=O)CSc1nnc2c(n1)[nH]c1ccc(F)cc12 (centres undefined),-1.3,i,1.2,0.6,48.4,i
CC1(C)Cc2c(cnn2-c2ccccc2)C(=O)/C1=N\NC(=O)c1ccccc1N,5.8,i,11.2,0.8,48.1,i
O=C1c2ccccc2C(=O)C12OC2c1ccc(Cl)cc1Cl (centres undefined),nt,i,nt,-12.3,87.9*,i
CCOc1ccc(/C=C/C(=O)c2cc(Br)ccc(=O)c2O)cc1,nt,i,nt,-43.9,90.7*,i
CC(C)C(NC(=O)C(c1ccccc1)c1ccccc1)c1nc2ccccc2[nH]1 (centres undefined),-1.2,i,-1.5,10.0,77.5*,i
Cc1occc1-c1nnc(SCC(=O)Nc2nc(-c3ccccc3)cs2)o1,3.8,i,0.8,-0.2,72.4*,i
COC(=O)c1sc(NC(=S)NNC(=O)c2c(Br)c(C)nn2C)c(C(=O)OC)c1C,-0.8,100*,-7.0,-4.4,nt,i
O=[N+]([O-])c1nn(-c2ccc3c(c2)OCCO3)n(O)c1=NC1CCCCCC1,0.0,i,-2.2,-10.3,77.3*,i
COc1ccc(Cl)cc1N1C(=NC(=O)C2CCCO2)SC2CS(=O)(=O)CC21 (centres undefined),1.8,i,-3.4,-53.8,nt,i
O=C(N/N=C/c1cc([N+](=O)[O-])ccc1O)c1c[nH]c2ccccc12,-1.2,i,-0.8,-0.5,80.7*,i
COc1ccc(OC)c(NC(=O)c2nnn(Cc3ccc(Br)cc3F)c2N)c1,-0.5,i,1.0,-29.6,88.4*,i
CCCn1c(SCC(=O)NCc2ccc(OC)cc2)n[nH]c1=O,-1.5,i,-0.3,7.4,-11.5,i
CC(=O)c1cc(-c2ccccc2)n(CC(=O)Nc2cc(C)cc(C)c2)c1C,0.1,i,-2.0,9.5,94.3*,i
CC(CC(=O)Nc1ncc([N+](=O)[O-])s1)c1ccccc1 (centres undefined),0.0,100*,-1.9,-32.9,23.0,i
CCOc1ccc(-c2cc(CCCC(=O)NCCc3ccccc3)no2)cc1,-2.2,i,0.9,5.4,69.1,i
Cc1cc(C(=O)N/N=C/c2cc([N+](=O)[O-])ccc2O)c2ccccc2n1,-0.6,i,-0.8,-15.2,71.4*,i
O=C(NC1CC1(c1ccccc1)c1ccccc1)c1ccccc1 (centres undefined),nt,nt,nt,nt,nt,-9.29*
CCCCn1cnc2c(SCc3ccccc3F)nc(N)nc21,nt,nt,nt,nt,nt,i
Cn1c(N)c(C(=O)COC(=O)c2ccccc2C(=O)c2ccc(Cl)c([N+](=O)[O-])c2)c(=O)n(C)c1=O,10.3,nt,-3.3,nt,nt,i
Cc1ccc(-c2noc(CCCc3ccccc3)n2)cc1,2.5,i,0.5,nt,23.7,i
CCC(C)(C(=O)NC1CCCCC1)N(C(=O)C1CCC(=O)N1)c1ccc(C)cc1 (centres undefined),-0.3,i,-0.5,5.4,71.1*,i
